The record followed here is ChEMBL document CHEMBL1155975, “Pentacyclo-undecane derived cyclic tetra-amines: synthesis and evaluation as potent anti-tuberculosis agents” (Eur J Med Chem, 2009).

A word on the MIC: it is the smallest concentration in the dilution series that meets the test's criterion for growth inhibition. A higher MIC goes with weaker potency. As usually defined, the IC50 is the concentration needed to halve the response being measured. Read a high IC50 as weaker potency.

Test [1] concerns Mycobacterium tuberculosis. The test is described as follows: Antimycobacterial activity against Mycobacterium tuberculosis H37Rv after 21 days by broth macrodilution method. It counts as functional. The note with it: 504 h. Summed up: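 Triplicate tubes of Middlebrook 7H9 broth with casitone, glycerol and 10% OADC; methanol-dissolved compounds diluted twofold, 128–0.125 µg/mL. Inoculum from log-phase H37Rv, adjusted to McFarland 1 and diluted to 1 × 10^5 CFU/mL, 500 µL per tube. Compound-free and solvent controls included. Aerobic incubation at 37 °C, tubes read macroscopically every 7 days to day 21 for MIC.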

For test [2], the system named is Mycobacterium tuberculosis. The test is described as follows: Antimycobacterial activity against Mycobacterium tuberculosis XDR infected in MDBK by BACTEC analysis. It counts as functional. Summed up:
(§1)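 Radiometric BACTEC 460 TB. Cultures were grown at 37 °C with stirring, inoculated into BACTEC vials at OD ~0.16 and grown to GI 500 (±50) as the primary culture. Compounds were diluted in methanol to 8–0.03125 µg/mL final. GI was recorded every 24 h, and a daily ΔGI >10 counted as growth. Strains were H37Rv (ATCC 25618) and XDR strain X194.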

For test [3], the system named is Mycobacterium tuberculosis. As to the kind of experiment: Antimycobacterial activity against Mycobacterium tuberculosis H37Rv infected in MDBK by BACTEC analysis. The format is functional. Summed up: as §1
The nature of test [4]: Cytotoxicity against MDBK cells after 48 hrs by MTT assay. It counts as cell-based. As to conditions: Bos taurus. Summed up:
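MDBK monolayers were grown in RPMI 1640 with 10% heat-inactivated FBS and pen/strep. Cells were seeded at 5 × 10^4 per well, settled 6 h, then exposed 42 h at 37 °C to compounds in 1% methanol diluted in media; the vehicle served as the 100% viability control. MTT was added for 3 h and formazan read at 570 nm. Runs were quintuplicate, repeated on two days; % cytotoxicity = 100 − (OD sample/OD control × 100).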
(In general: Tetrazolium dyes change colour on reduction, which living cells bring about.)

In brackets after ≈: the same amount, converted by molar mass.

Turning to `c1ccc(CN2CCN(CCC34OC5(CCN6CCN(Cc7ccccc7)CC6)C6C7CC(C8C7C5C83)C64)CC2)cc1` (centres undefined), the MIC in test [1] stood at 113 µM (≈ 64 µg/mL).

For `c1ccc(CN2CCCN(CCC34OC5(CCN6CCCN(Cc7ccccc7)CC6)C6C7CC(C8C7C5C83)C64)CC2)cc1` (centres undefined), the MIC in test [1] came to 108 µM (≈ 64.1 µg/mL).

In the case of `O=C(c1ccccc1)N1CCN(CCC23OC4(CCN5CCN(C(=O)c6ccccc6)CC5)C5C6CC(C7C6C4C72)C53)CC1` (centres undefined), the MIC in test [1] came to 216 µM (≈ 128 µg/mL). This MIC lies about 2-fold higher than the previous one.

`CO[C@H]1/C=C/O[C@@]2(C)Oc3c(C)c(O)c4c(O)c(c(/C=N/N5CCN(C)CC5)c(O)c4c3C2=O)NC(=O)/C(C)=C\C=C\[C@H](C)[C@H](O)[C@@H](C)[C@@H](O)[C@@H](C)[C@H](OC(C)=O)[C@@H]1C` [RIFAMPIN] came in with an MIC in test [2] greater than 1 µg/mL. The same measure, in the same setting: the value for `NNC(=O)c1ccncc1` [ISONIAZID] was greater than 0.2 µg/mL. As for `O=C(c1ccc([N+](=O)[O-])o1)N1CCCN(CCC23OC4(CCN5CCCN(C(=O)c6ccc([N+](=O)[O-])o6)CC5)C5C6CC(C7C6C4C72)C53)CC1` (centres undefined), the minimum inhibitory concentration (MIC) in test [1] is 23.2 µM (≈ 16 µg/mL); in test [3], greater than 11.6 µM. Compound `c1ccc(CNCCC23OC4(CCNCc5ccccn5)C5C6CC(C7C6C4C72)C53)nc1` (centres undefined) showed an MIC in test [1] of 298 µM (≈ 128 µg/mL). Consider `O=C(c1ccc([N+](=O)[O-])o1)N1CCN(CCC23OC4(CCN5CCN(C(=O)c6ccc([N+](=O)[O-])o6)CC5)C5C6CC(C7C6C4C72)C53)CC1` (centres undefined), for which the MIC in test [1] is 24.1 µM (≈ 16 µg/mL); in test [3], greater than 12.1 µM. `CCCCCCCCCCN1CCN(CCC23OC4(CCN5CCN(CCCCCCCCCC)CC5)C5C6CC(C7C6C4C72)C53)CC1` (centres undefined) registered an MIC in test [2] of 0.75 µM. The same compound gave an IC50 in test [4] of 25 µM. As for `OCCN(CCC12OC3(CCN(CCO)Cc4ccccc4)C4C5CC(C6C5C3C61)C42)Cc1ccccc1` (centres undefined), in test [1], it took 248 µM (≈ 128 µg/mL) to inhibit growth (MIC). The compound `NCC[C@H](O)C(=O)N[C@@H]1C[C@H](N)[C@@H](O[C@H]2O[C@H](CN)[C@@H](O)[C@H](O)[C@H]2O)[C@H](O)[C@H]1O[C@H]1O[C@H](CO)[C@@H](O)[C@H](N)[C@H]1O` [AMIKACIN] yielded an MIC in test [2] greater than 5 µg/mL.

In test [3], `CC(C)=CCC/C(C)=C/CNCCNC1C2CC3CC(C2)CC1C3` (centres undefined) [SQ109] returned an MIC of 0.63 µM (≈ 0.208 µg/mL). The same compound showed a half-inhibitory concentration (IC50) in test [4] of 26 µM. For the compound `CC1COc2c(N3CCN(C)CC3)c(F)cc3c(=O)c(C(=O)O)cn1c23` (centres undefined) [OFLOXACIN], the MIC in test [2] is greater than 2 µg/mL. With `CC[C@@H](CO)NCCN[C@@H](CC)CO` [ETHAMBUTOL], the values for the MIC in test [1] and in test [2] were 19.6 µM (≈ 4 µg/mL) and greater than 2.5 µg/mL, respectively. On to `CC(C)=CCC/C(C)=C\CN1CCN(CCC23OC4(CCN5CCN(C/C=C(\C)CCC=C(C)C)CC5)C5C6CC(C7C6C4C72)C53)CC1` (centres undefined), for which the MIC in test [1] turned out to be 6.09 µM (≈ 4 µg/mL); in test [3], 0.76 µM (≈ 0.499 µg/mL); in test [2], 1.52 µM. The compound also returned an IC50 in test [4] of 30 µM. On to `CC(C)=CCC/C(C)=C/CC/C(C)=C\CN1CCN(CCC23OC4(CCN5CCN(C/C=C(\C)CC/C=C(\C)CCC=C(C)C)CC5)C5C6CC(C7C6C4C72)C53)CC1` (centres undefined), for which the figures for the MIC in test [1], in test [3] and in test [2] were 5.04 µM (≈ 4 µg/mL), 0.32 µM (≈ 0.254 µg/mL) and 0.63 µM, respectively. The same compound yielded an IC50 in test [4] of 24 µM. The compound `C1CNCCN(CCC23OC4(CCN5CCCNCC5)C5C6CC(C7C6C4C72)C53)C1` (centres undefined) showed an MIC in test [1] of 155 µM (≈ 64 µg/mL). Regarding `NC[C@H]1O[C@H](O[C@H]2[C@H](O)[C@@H](O[C@H]3O[C@H](CO)[C@@H](O)[C@H](N)[C@H]3O)[C@H](N)C[C@@H]2N)[C@H](O)[C@@H](O)[C@@H]1O` [KANAMYCIN], the MIC in test [2] was greater than 5 µg/mL.
